TAAR1 ag: human TAAR1 agonism. activation, % at 3 µM. 360,000 tested, 0.99% active. CHO RD-HGA16 TAAR1, Fluo-8 calcium fluorescence; vehicle wells 0%, saturating PEA agonist 100%. Q96RJ0;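 active means activation above the mean activation of all test compounds in the run plus 3 SD, cut at about 38% in these data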
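Signal – calcium-sensitive Fluo-8 signal, excitation 470-495, emission 515-575 nm · System – RD-HGA16 (CHO) cells co-expressing Gα16 and hTAAR1 · Incubation – 17-24 h seeding, 75 min 37 °C dye, 30 min RT · Compound dosing – 3 µM single concentration · Repeats – no replicates (n 1)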
OX1R antag-1: human HCRTR1 antagonism; O43613; AID 434989; inhibition, % at 5 µM; 330,000 tested, 0.43% active; CHO/OX1R cells, Fluo-8 calcium fluorescence, orexin A;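 active means inhibition above its plate's threshold, mean inhibition of all tested compounds on the plate plus 3 SD, cut at about 37% in these data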;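 further: 0% = orexin A challenge wells and 100% = SB-334867-A antagonist wells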
OX1R antag-2: OX1R (human) antagonism; OX1R-expressing cells, FRET antagonist read-out; inhibition, % at 6.6 µM; 330,000 tested, 1.8% active; AID 485270; in the data active means inhibition mostly above about 38%, no sharp cut-off; inactive means mostly below about 40%;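 further: 0% = agonist challenge alone and 100% = reference antagonist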
TAAR1 antag: human TAAR1 antagonism. 360,000 tested, 1.5% active. CHO RD-HGA16 TAAR1, Fluo-8 calcium fluorescence, antagonist. inhibition, % at 3 µM. Q96RJ0. AID 624466;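 active means inhibition above a per-plate cutoff, the mean inhibition of test compounds on that plate plus 3 SD, cut at about 49% in these data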;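 further: 0% = DMSO plus EC80 beta-PEA response and 100% = DMSO alone without agonist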
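Test system: RD-HGA16 CHO cells with stable hTAAR1 and Gα16 / Probe or stimulus: EC80 β-phenethylamine stimulus / Times: seeding 17-24 h prior, 75-min 37 °C, 30-min RT dye loading / Detection: Fluo-8 calcium-sensitive fluorescence / Read-out basis: % inhibition scaled between DMSO and EC80 PEA controls / Repeats: singlicate, one well per test compound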
NTR1 agonist: activates human neurotensin receptor 1 | P30989 | NTR1-U2OS beta-arrestin-GFP spot imaging, agonist mode | activation, % at 20 µM | 330,000 tested, 0.17% active | AID 493036;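 active means activation at or above 40% of the spot to cytoplasm intensity ratio, with at least 20 cells analyzed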;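 further: 0% = DMSO without peptide and 100% = 100 nM NTR1 peptide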
Target sequence (P30989 whole entry, looked up): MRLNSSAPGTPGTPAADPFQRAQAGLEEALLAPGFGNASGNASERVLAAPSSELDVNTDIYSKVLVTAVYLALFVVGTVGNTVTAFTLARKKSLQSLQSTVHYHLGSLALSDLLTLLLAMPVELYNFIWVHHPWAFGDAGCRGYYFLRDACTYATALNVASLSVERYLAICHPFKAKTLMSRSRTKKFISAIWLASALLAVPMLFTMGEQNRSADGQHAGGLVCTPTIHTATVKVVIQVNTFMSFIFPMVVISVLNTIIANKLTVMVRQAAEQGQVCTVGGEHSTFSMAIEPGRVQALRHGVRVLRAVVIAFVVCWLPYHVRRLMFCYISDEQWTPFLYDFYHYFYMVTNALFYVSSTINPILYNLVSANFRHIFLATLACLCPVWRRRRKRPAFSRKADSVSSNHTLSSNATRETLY
CHO parental Ca: signal in parental CHO cells, OX1R antagonist counter-screen; AID 463079; 330,000 tested, 0.63% active; parental CHO-K1, ATP-induced calcium, Fluo-8 fluorescence; inhibition, % at 5.6 µM;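 active means inhibition above that plate's mean sample inhibition plus 3 SD, cut at about 26% in these data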;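 further: 0% = ATP-challenged DMSO wells and 100% = DMSO wells without ATP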
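Material: parental CHO cells / Compound: single nominal dose of 5.6 µM per compound / Signal: Fluo-8 fluorescence / Replicates: singlicate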
nonsel antag count: counter-screen for TAAR1 antagonists: nonselective antagonists; 2,400 tested, 77% active; inhibition, % at 3 µM; shares compounds with TAAR1 antag; counterscreen cell line, calcium fluorescence, antagonist mode; in the data active means inhibition above about 22%;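 further: CHO-Ga16 host cells stimulated with ATP at an EC80 level; 0% = agonist EC80 plus vehicle and 100% = vehicle without agonist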
TAAR1 antag conf: human TAAR1 antagonism, confirmed; inhibition, % at 3 µM; TAAR1-expressing cells, fluorescence antagonist read-out; 2,400 tested, 40% active; shares compounds with TAAR1 antag; in the data active means inhibition above about 49%;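 further: CHO-Ga16 host cells challenged with agonist PEA near its EC80; 0% = agonist at EC80 plus vehicle and 100% = vehicle with no agonist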
Ga16 nonsel ag: nonselective Ga16 agonist in TAAR1 antagonist counter-screen | shares compounds with TAAR1 antag | Ga16-expressing cells, calcium fluorescence, agonist counterscreen | activation, % at 3 µM | 2,400 tested, 18% active | AID 651953; in the data active means activation above about 12%;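 further: 0% = vehicle wells and 100% = saturating stimulus response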
TAAR1 ag counter: counter-screen for human TAAR1 antagonists: TAAR1 agonists. shares compounds with TAAR1 antag. hTAAR1 cell line, fluorescence activation, agonist mode. activation, % at 3 µM. 2,400 tested, 2% active; in the data active means activation above about 37%;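 further: CHO cells stably expressing TAAR1 with calcium dye readout; 0% = DMSO vehicle and 100% = full agonist response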
Active calls of the source: *. Most compounds without a hit are left out; they make up all but 4% or so of the library.

Results for CCCCc1c(-c2ccccc2OC)ncn1Cc1ccc(C(C)(C)C)cc1 ?
TAAR1 ag: 5; TAAR1 antag: -30

Results for COc1cc(/C=N/NC(=O)c2cccnc2)ccc1OC(=O)c1ccc2c(c1)OCO2 ?
TAAR1 ag: 20; OX1R antag-1: -11; OX1R antag-2: 26; TAAR1 antag: 54*; NTR1 agonist: -1; CHO parental Ca: -18; nonsel antag count: 26*; TAAR1 antag conf: 29; Ga16 nonsel ag: 9; TAAR1 ag counter: 17

How did CSc1nsc(N/N=C/c2ccccc2)c1C#N do in these assays?
TAAR1 ag: 8; OX1R antag-1: -10; OX1R antag-2: 12; TAAR1 antag: -10; NTR1 agonist: 7; CHO parental Ca: 7

How did O=C(Cc1cccs1)Nc1cccc(-c2nc3cc4ccccc4cc3[nH]2)c1 do in these assays?
TAAR1 ag: 8; OX1R antag-1: 10; OX1R antag-2: 56; TAAR1 antag: 74*; CHO parental Ca: 3; nonsel antag count: 34*; TAAR1 antag conf: 44; Ga16 nonsel ag: 6; TAAR1 ag counter: 0

What do the screens show for `Cc1cccc(NC(=O)C2CCN(S(=O)(=O)c3c(C)c(C)cc(C)c3C)CC2)n1`?
TAAR1 ag: 0; OX1R antag-1: -19; OX1R antag-2: 10; TAAR1 antag: 78*; NTR1 agonist: 5; CHO parental Ca: -37; nonsel antag count: 24*; TAAR1 antag conf: 50*; Ga16 nonsel ag: 5; TAAR1 ag counter: 7

How did Cc1ccc(-n2ncc3c(N4CCCC4)ncnc32)c(C)c1 do in these assays?
TAAR1 ag: 4; OX1R antag-1: -9; OX1R antag-2: 12; TAAR1 antag: 9; NTR1 agonist: 1; CHO parental Ca: -2

What do the screens show for `CCOC(=O)C1=CCN(S(=O)(=O)c2ccc(Cl)cc2)C1c1ccc(Br)cc1` (stereo unspecified)?
TAAR1 ag: 0; TAAR1 antag: 5

What do the screens show for `CCCNC(=O)c1ccccc1NC(=O)c1ccc2c(c1)NC(=O)C(C)S2` (stereo unspecified)?
TAAR1 ag: 9; OX1R antag-1: -34; OX1R antag-2: 43; TAAR1 antag: 59*; NTR1 agonist: 4; CHO parental Ca: -27; nonsel antag count: 27*; TAAR1 antag conf: 49*; Ga16 nonsel ag: 7; TAAR1 ag counter: 14

Results for COc1ccc2nc(-c3ccc(CN4CCC(c5nc6ccccc6[nH]5)CC4)cc3)c(-c3ccccc3)nc2c1 ?
TAAR1 ag: 17; TAAR1 antag: 76*; nonsel antag count: 34*; TAAR1 antag conf: 40; Ga16 nonsel ag: 11; TAAR1 ag counter: 20

Results for COc1ccccc1-c1nnc(NC(=O)c2ccc(S(=O)(=O)N(C)C)cc2)o1 ?
TAAR1 ag: 10; OX1R antag-1: -2; OX1R antag-2: 1; TAAR1 antag: -10; NTR1 agonist: -1; CHO parental Ca: -3

How did Cc1cc(N2CCNC[C@@H]2C)ccc1N1C[C@@H](C)O[C@@H](C)C1 do in these assays?
TAAR1 ag: 3; TAAR1 antag: -5

Screening data from PubChem.
